System: MS2 coat protein
Experiment: apparent Kd, MS2 coat protein; higher = weaker binding; RNA-MaP array; FMN 200 µM where present
How it was run: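 Binding was read on Illumina sequencing-chip clusters where stalled E. coli RNA polymerase had transcribed each design. A titration of SNAP-549-labelled MS2 coat protein began at 0.7 or 1.5 nM and doubled to 3 µM, once without ligand and once with constant ligand, in 100 mM Tris-HCl pH 7.5, 80 mM KCl, 4 mM MgCl2, BSA, DTT, yeast tRNA and Tween-20. The apparent Kd is the median of filtered per-cluster binding-curve fits, based on green signal normalised to red-channel RNA signal and control-cluster median Fmax.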

[1] = designed as: OFF switch for flavin mononucleotide, no ligand
[2] = ligand present: flavin mononucleotide, designed as: OFF switch for flavin mononucleotide
[3] = designed as: ON switch for flavin mononucleotide, no ligand
[4] = ligand present: flavin mononucleotide, designed as: ON switch for flavin mononucleotide

AUGCUAGUGUGAGGAUAUUAACAUGAGGAUCACCCAUGUUGGAAGUACACGACAUGAGGUACAUUUAAGAAGGUACAUUAGCAU
apparent Kd [1]: 145 nM | apparent Kd [2]: 161 nM

GGAUGACAAAGUCAUCCCGCUUUGACAUGAGGAUCACCCAUGUAGGAUAUAUUAAUCAAAGAUUAAUAGAAGGACAUGUUUCUG
apparent Kd [1]: 72.4 nM | apparent Kd [2]: 174 nM

CCAUCGGAAGGAUAUACAUGAGGAUCACCCAUGUGCGAGCCCGCGCUCUCGGGAAGAUGUAGAAGGUUCAAGAA
apparent Kd [1]: 35.9 nM | apparent Kd [2]: 36.3 nM

UGGUGGAAGCAGGAUAUGCUUGUUUUAUUGAUUGCAGAAGGGCUAACAUGAGGAUCACCCAUGUAAGAGGUGUU
apparent Kd [1]: 428 nM | apparent Kd [2]: 196 nM

AUUAUGACCGAGUAAAGCUUCAAAACAUGAGGAUCACCCAUGUAGGAUAUCAGCACGAUAAGUGCUGAGAAGGACAUCUCGGUC
apparent Kd [1]: 14.3 nM | apparent Kd [2]: 15.1 nM

AGCCUUAGAGGAUAUACAUGAUCCUCCAUCGCGAAAGGGCUACAUGAGGAUCACCCAUGUAGAAGGCUGAGGGA
apparent Kd [1]: 20.1 nM | apparent Kd [2]: 33.6 nM

AGGUACAUGAGGAUCACCCAUGUAAGAGACCUCAUGCGAUGUAGAAGGAUAAUCCGAGAAGAGGUAUAGGAUAUACAUGAGAAA
apparent Kd [1]: 177 nM | apparent Kd [2]: 149 nM

ACAUGAGGAUCACCCAUGUAACAUGUGAAUUAAUUCUUUAACAGAAGGCGAAUAUAUAACAUUGUCGAGGAUAUGUACUUAUGU
apparent Kd [1]: 9.85 nM | apparent Kd [2]: 7.41 nM

UGUGCUAUGUAGAAGGCAGAUCUGAUUCAGAUCUGAGGAUAUACAUGAGGAUCACCCAUGUUAUGCACCAGCACGAGAGUGCAG
apparent Kd [1]: 9.17 nM | apparent Kd [2]: 24 nM

GUAGAGUAGUGAGGAUAUACGAGCACGAUAGUGCGGCGAUCCAAUAAUACAUGAGGAUCACCCAUGUAGAAGGCACUUCUCUAC
apparent Kd [1]: 7.43 nM | apparent Kd [2]: 81.2 nM

UUCAUGUGAGGAUAUGCGGCACCAGGCAAGCCUAGUGCUGAGCAGAAGGCACAUGAGGAUCACCCAUGUGCUCC
apparent Kd [1]: 29.3 nM | apparent Kd [2]: 72.2 nM

GCGUUUGUAUCACAUGUAUUACAUGAGGAUCACCCAUGUUACUAGGAUAUGUAUUAGUAUUAUCAACAGAAGGAGUAAGAACGC
apparent Kd [1]: 17.5 nM | apparent Kd [2]: 18.3 nM

GUUACAUGAGGAUCACCCAUGUAUGUGUGGGAGUAAGUGUCUUAGGAUAUCUAUCAUUGAAUUUAAGAGAAGGAAGAUUGUUGU
apparent Kd [3]: 113 nM | apparent Kd [4]: 126 nM

CGCUCUAUAUAUUUGGCAAGAAUCAGAAGGCGUUACAUGAGGAUCACCCAUGUUUUGAAUAGUAACGAGGAUAUGAUAUGAGCG
apparent Kd [1]: 21.6 nM | apparent Kd [2]: 25 nM

GUGCGUGGCUAGGAUAUUGAGGAGUUUAGUCAGCGAGAAGGAGCCACAUGAGGAUCACCCAUGUGGUGAAGCUC
apparent Kd [1]: 18.6 nM | apparent Kd [2]: 68.6 nM

ACAUGAGGAUCACCCAUGUUGAAUUAGGAUAUUUGACUGCACAUGAGGUUCUCCCAUGUUCUACCGGAGAAGGGAUUAAUAAUU
apparent Kd [3]: 549 nM | apparent Kd [4]: 240 nM

UUGGACUUCGUAGGAUAUGUAGGAUAUUCCUACAUGAGGAUCACCCAUGUUGACAUGGAAGAAGGACAGAAGGACGAUGUCCAU
apparent Kd [3]: 257 nM | apparent Kd [4]: 4.12 nM

GGUACCAACACAGGAUAUGCUAUCCUUUGGGUAGCAGAAGGGUGAAACAUGAGGAUCACCCAUGUGGUGCCAGGGCGUGAGCCC
apparent Kd [3]: 1460 nM | apparent Kd [4]: 96.2 nM

UGUGGGUGAUCAGGAUAUCCGUAUACAUGAGGAUCACCCAUGUCCUUGCUCAGCCGGGUAAGUUUGGAGAAGGGAUCAUCAAAU
apparent Kd [3]: 357 nM | apparent Kd [4]: 32.1 nM

AAGUCUGGACGAGGAUAUCAGCUGUAUCUGGCGUCAACAUGAGGAUCACCCAUGUUGCUAUAGGGUGAGAAGGCGUUUGGGCAA
apparent Kd [3]: 84.9 nM | apparent Kd [4]: 19.9 nM

GCCCGAUCCACGUUGGGCCCAGACAGAAGGGCACACGGUCUAAGUCACAUGAGGAUCACCCAUGUGCAGGAUAUGUCUCGACUC
apparent Kd [1]: 7.63 nM | apparent Kd [2]: 25.9 nM

GGCGGAGACGUUAACAUGAGGAUCACCCAUGUCGAAGGAGAUGAGGAUAUCGCACACGAUGUGUGUGAGAAGGCAUGGUCUGCC
apparent Kd [3]: 67.4 nM | apparent Kd [4]: 15.4 nM

UUACUCAUGUAAGGAUAUGCAGCCGUUUCGGUUGCAGAAGGUACUAUAAUACAUGAGGAUCACCCAUGUCUUUUUAAUUUAGAC
apparent Kd [3]: 78.4 nM | apparent Kd [4]: 39.6 nM

CUGAGCUGAGGAUAUACAUGAGGAUCACCCAUGUGGGCCUGCGAGGUUACUUGCACAUGUAGAAGGCAGUUCGG
apparent Kd [1]: 136 nM | apparent Kd [2]: 17.2 nM

GUUUCACAUGAGGAUCACCCAUGUGAGGAUAUAGAUUUGUUAGUGGUGAUUGGUGGAUUUAGAAGGCGCGUGAU
apparent Kd [1]: 81.3 nM | apparent Kd [2]: 66.2 nM

UCGUUUUUUGAGGAUAUGCGACGUUCCUUCGUCGUAGAAGGCGAUACAUGAGGAUCACCCAUGUUUAUGGGCAU
apparent Kd [1]: 108 nM | apparent Kd [2]: 138 nM

UGUACUAUAAGGUUAAUUGUAUAUUGAGAAGGCAUUCACAUGAGGAUCACCCAUGUAACAUGGGAUGAGGAUAUCAAUUUGUAC
apparent Kd [3]: 197 nM | apparent Kd [4]: 33.4 nM

GUAUGAGCGAUAGGAUAUACUGAGAUUGAAUGGGUAGAAGGAUCACUUGUGAGGAAGACAUGAGGAUCACCCAUGUCACGGGCC
apparent Kd [3]: 92.8 nM | apparent Kd [4]: 119 nM

ACAGAGCCUGACAUGAGGAUCACCCAUGUUAGAUUGUUAUGUUAGGAUAUUGUCUAGCAACUAGACAAGAAGGGAUGCUCUGUG
apparent Kd [3]: 20.1 nM | apparent Kd [4]: 14.3 nM

GUCAGCUCGUGAGGAUAUACAACACUGCUCCGGCAGUGUAUUAAGAUCACAUGAGGAUCACCCAUGUAGAAGGCACGAGCUGAU
apparent Kd [1]: 13.3 nM | apparent Kd [2]: 237 nM

ACCAUUUACUAAUCCUCUAUACAUGAGGAUCACCCAUGUUAUGAGGAUAUCAUCGUUCGCCGCGUUGAGAAGGCAUAGCAUUCG
apparent Kd [1]: 16.3 nM | apparent Kd [2]: 25.9 nM

AGCUGUGGCAGAGGAUAUACUACUAUAAUCCAUUGCAAAUAGCGAUGGACAUGAGGAUCACCCAUGUAGAAGGCUGUCUCAGCA
apparent Kd [1]: 38.9 nM | apparent Kd [2]: 153 nM

AUGCUAGUGUGAGGAUAUUAACAUGAGGAUCACCCAUGUUGGAAGAUCAUGACGAUCACGCAUGAUAAGAAGGUACAUUAGCAU
apparent Kd [1]: 40.8 nM | apparent Kd [2]: 94.9 nM

UUUUUACAUGAGGAUCACCCAUGUGAGGAUAUGGAUUCGCUGGCCGUAGCCAGUGGAUCCAGAAGGCGCAUGAU
apparent Kd [1]: 82.7 nM | apparent Kd [2]: 280 nM

CUAGCAACAUGAGGAUCACCCAUGUAGGAUAUCGCUAUUGUAAUCAUGAAACAUGAUUACAAUAGCGAGAAGGACAUAUGCUAU
apparent Kd [1]: 8.33 nM | apparent Kd [2]: 9.83 nM

ACAUGAUAUGUAGGAUAUCACAUUAAUUGUUUUAUAAUUGUAUUUAGGAUUUGAGAAGGACAUUUACAUGAGGAUCACCCAUGU
apparent Kd [1]: 15.8 nM | apparent Kd [2]: 11.3 nM

UGUUAUUAGACAGGAUAUUGAAUGUUAAGUAUUAACAUGAGGAUCACCCAUGUAUUUCAUUCGUACAAGAAGGGUCAUGUUCCU
apparent Kd [3]: 166 nM | apparent Kd [4]: 202 nM

GUGCGGUAGGAGAAGGACGGAGGCUUCUUUUCAUACAUGAGGAUCACCCAUGUAGGAUAUCCUACCUCACGCGGCCUACUACUG
apparent Kd [1]: 8.36 nM | apparent Kd [2]: 7.7 nM

UCACGGGUUUGAGGAUAUAUAUUUAUUAUUUUAAUAGAAGGCAAAGAGAUAGUUUUUUCACUAUACAUGAGGAUCACCCAUGUU
apparent Kd [1]: 41.5 nM | apparent Kd [2]: 36 nM

CUGCUUCCCAGUUUGGUUAUUUAUACAGAAGGCCAUUCACAUGAGGAUCACCCAUGUCAAGUAAUGGAGGAUAUGUUAUUGUCG
apparent Kd [3]: 6.64 nM | apparent Kd [4]: 4.65 nM

UGUGUUAUCGGAGGAUAUCGAUAUCAAACAUGAGGAUCACCCAUGUUGAGGAUCACACAUGUCCACGAGAAGGCCGACGUAGUG
apparent Kd [3]: 7.12 nM | apparent Kd [4]: 7.23 nM

GUCCUACAUGAGGAUCACCCAUGUGAGGAUAUGUGGUUAGCUGCUAGGUAGUUAGUAUGCAGAAGGUACGUGAU
apparent Kd [1]: 40.4 nM | apparent Kd [2]: 41.9 nM

CCGGAGACGGGUAGCCUGACAUGAGGAUCACCCAUGUGAUCCUAGGAUAUGGAUCCUAAUUGGAUCCAGAAGGAGGUUGGCUAC
apparent Kd [3]: 1210 nM | apparent Kd [4]: 392 nM

CCUCAGUAAGGAUAUCAGCUUAUAAGGUUGGUAAUGAGAGCUGAGAAGGUACAUGAGGAUCACCCAUGUUAGUU
apparent Kd [1]: 27.1 nM | apparent Kd [2]: 95.7 nM

GCACAUGGCAUAGGAUAUAGAGCUUUAGUUUAUAUAGGUAGUUGGACUUAACUAGAAGGAUGGUACAUGAGGAUCACCCAUGUU
apparent Kd [3]: 20.6 nM | apparent Kd [4]: 17.4 nM

UUAUCUAUGUAAGGAUAUCGAUGAUAUACGCAUCCGACAUGAGGAUCACCCAUGUUAUAUUUUGUCGAGAAGGUACAUUGUCGG
apparent Kd [3]: 46.8 nM | apparent Kd [4]: 50.3 nM

GUGUAGUCAGGAUAUACAUAGGAAGAUAAUAUAAUAUAAGUACAUGAGGAUCACCCAUGUAGAAGGGACAGUGU
apparent Kd [1]: 38.5 nM | apparent Kd [2]: 53.8 nM

GCUUGAGCAGGAUAUACAAGCUUGAGCUGAAAAGUUCGAGUACAUGAGGAUCACCCAUGUAGAAGGGUUCGAGU
apparent Kd [1]: 27.5 nM | apparent Kd [2]: 32.3 nM

GCGCGUUGAGGAUAUACGAACAUGUCGCCAGAUGUCAUGGUACAUGAGGAUCACCCAUGUAGAAGGUGGUGCGC
apparent Kd [1]: 208 nM | apparent Kd [2]: 352 nM

UGUCAUUUACAGAAGGGUAGUUGGGUUUUACAUGAGGAUCACCCAUGUUUUACAGGAUAUGUGUUUUGUUAAUAUUAAAGUUCA
apparent Kd [1]: 72.9 nM | apparent Kd [2]: 113 nM

ACAUGAGGAUCACCCAUGUGAAACCAAUGGCUGACUUUGAGCUAGGAUAUUUGUGCAUAUCAAACAAAGAAGGAGCAUUACUGG
apparent Kd [1]: 41.1 nM | apparent Kd [2]: 37.9 nM

UUGUUAGGGAGAGGAUAUUGACAUGAGGAUCACCCAUGUAUUUGGGAGUGUUUACUGAAUUCUUACGAGAAGGCUUACGAAAUC
apparent Kd [1]: 264 nM | apparent Kd [2]: 186 nM

AUGCAACAUGAGGAUCACCCAUGUGAGGAUAUCGUAUAAUACUGUUGAAAGAGUUAGACGAGAAGGCACACCGU
apparent Kd [1]: 28.2 nM | apparent Kd [2]: 54 nM

GUAGCAUUAAUAGGAUAUUCAUACCGGAAACGGACAUGAGGAUCACCCAUGUGGCGAAAGCCUUGGGAGAAGGUAAUAUGCUAC
apparent Kd [3]: 821 nM | apparent Kd [4]: 240 nM

CAGGACAGAGGAUAUACAUAGAUACAGAUUCAUGUAGAACUACAUGAGGAUCACCCAUGUAGAAGGCUGACCUG
apparent Kd [1]: 28.5 nM | apparent Kd [2]: 221 nM
